Results from different studies.
Lines come from different studies, so protocols differ.
Read-out: metabolic stability
Sample: liver microsomes

Cc1ccc2c(c1)nc(CCc1cccc3cccnc13)n2-c1ccccc1 — compound remaining (rat; 1.5 µM; 30 min): 0.13%
Cc1ncsc1-c1ccc(CNC(=O)[C@@H]2C[C@@H](O)CN2C(=O)[C@@H](NC(=O)CCCCCCCCCCNC(=O)O[C@H]2C[C@@H](C)C=C3C=C[C@H](C)[C@H](CC[C@@H]4C[C@@H](O)CC(=O)O4)[C@H]32)C(C)(C)C)cc1 — compound remaining (mouse; 1 µM; 15 min; pH 7.4): 8.23%
N#Cc1ccc(C[C@H](NC(=O)Nc2ccc(F)cc2)C(=O)NCC2(c3ccc(OC(F)(F)F)cc3)CC2)cc1 — compound remaining (rat; 10 µM; 30 min; pH 7.4): > 80%
CCCn1nc(C(=O)N(C)C)c2c1CCC(NCc1ccc(F)cc1)C2 (centres unmarked) — compound remaining (mouse; 10 µM; 1 h): < 25%
O=S(=O)(c1cccc2cccnc12)N1CC(c2nc(-c3ccc(F)cc3)no2)C1 — compound remaining (mouse; 10 min): 74%
CCCn1nc(C(=O)N2CCCCC2)c2c1CCC(N(C)Cc1ccc(F)cc1)C2 (centres unmarked) — compound remaining (mouse; 10 µM; 1 h): 0%
CC(C)NCC(O)COc1cccc2ccccc12 (centres unmarked) — compound remaining (male rat; 1 µM; 30 min): < 7%
Cc1ccc2c(c1)nc(/C=C/c1cccc3cccnc13)n2-c1ccccc1 — compound remaining (rat; 1.5 µM; 0 h): 100%
CC[C@H](C)C(=O)O[C@H]1C[C@@H](C)C=C2C=C[C@H](C)[C@H](CC[C@@H]3C[C@@H](O)CC(=O)O3)[C@H]21 — compound remaining (mouse; 1 µM; 5 min; pH 7.4): 0.85%
CS(=O)(=O)c1ccc(-c2cnc(N)c(-c3ccc(C(F)(F)F)nc3)c2)cc1 — compound remaining (male rat; 1 µM; 30 min): 97%
CCCn1nc(C(=O)N2CCCCC2)c2c1CCC(N1CCc3ccccc3C1)C2 (centres unmarked) — compound remaining (mouse; 10 µM; 1 h): < 25%
